Results taken from article PMC5291243 (Nucleic Acids Research, 2016).
One block for each molecule: values may come before it. Non-standard residues stand in square brackets, D forms with d. No end group written: not given here. Lys(Me3) = C[N+](C)(C)CCCC[C@H](N)C(=O)O; pT = C[C@@H](OP(=O)(O)O)[C@H](N)C(=O)O

What was measured:
[1] = biological target: DIDO PHD finger (aa 260–325) (UniProt Q9BTC0); assay: other fluorescence titration
DIDO PHD finger [2] = biological target: DIDO PHD finger (UniProt Q9BTC0); assay: histone peptide microarray; conditions: reference: H3K4me3 peptide
BPTF PHD finger [3] = biological target: BPTF PHD finger (UniProt Q12830); assay: histone peptide microarray; conditions: reference: H3K4me3 peptide
Rag2 PHD finger [4] = biological target: Rag2 PHD finger (UniProt P21784); assay: histone peptide microarray; conditions: reference: H3K4me3 peptide
Taf3 PHD finger [5] = biological target: Taf3 PHD finger (UniProt Q5HZG4); assay: histone peptide microarray; conditions: reference: H3K4me3 peptide
PHF8 PHD finger [6] = biological target: PHF8 PHD finger (UniProt Q9UPP1); assay: histone peptide microarray; conditions: reference: H3K4me3 peptide
ING1 PHD finger [7] = biological target: ING1 PHD finger (UniProt Q9UK53); assay: histone peptide microarray; conditions: reference: H3K4me3 peptide
DIDO PHD finger [8] = biological target: DIDO PHD finger (UniProt Q9BTC0); assay: biotin-peptide pull-down of GST-reader, anti-GST blot; conditions: reference: H3K4me3 peptide; sites T3
BPTF PHD finger [9] = biological target: BPTF PHD finger (UniProt Q12830); assay: as above; conditions: reference: H3K4me3 peptide; sites T3
Rag2 PHD finger [10] = biological target: Rag2 PHD finger (UniProt P21784); assay: as above; conditions: reference: H3K4me3 peptide
Taf3 PHD finger [11] = biological target: Taf3 PHD finger (UniProt Q5HZG4); assay: as above; conditions: reference: H3K4me3 peptide; sites T3
[12] = biological target: KDM4A double Tudor domain (DTD) (UniProt O75164); assay: as above; conditions: reference: H3K4me3 peptide; sites T3
PHF8 PHD finger [13] = biological target: PHF8 PHD finger (UniProt Q9UPP1); assay: as above; conditions: reference: H3K4me3 peptide; sites T3
ING1 PHD finger [14] = biological target: ING1 PHD finger (UniProt Q9UK53); assay: as above; conditions: reference: H3K4me3 peptide; sites T3
RPE-1 cells = assay: Confocal fluorescence microscopy of Haspin inhibitor-treated RPE-1 cells; format: cell-based; conditions: 24 h
Outline: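 RPE-1 cells were grown on glass coverslips in DMEM/F12 with 10% FCS to 70% confluence. They were treated 24 h with the Haspin inhibitor from a 500 μM DMSO stock; controls got solvent only. Cells were fixed in 4% formaldehyde, permeabilized in 0.5% Triton X-100, and immunostained for DIDO, ING1 and H3K4me3, with DAPI counterstain. Single confocal layers were imaged with sequential excitation.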

ING1 PHD finger [15] = biological target: ING1 PHD finger (UniProt Q9UK53); assay: in vitro peptide binding, probably NMR titration; conditions: reference: H3K4me3 peptide (reference implied); sites T3,T6
ING1 PHD finger [16] = biological target: T1, ING1 PHD finger (Homo sapiens, UniProt Q9UK53); assay: 1H,15N HSQC NMR titration; format: binding; conditions: 298K, peptide aa 1–12 of H3
T1 sequence (Q9UK53 200-279 isoform Q9UK53-2): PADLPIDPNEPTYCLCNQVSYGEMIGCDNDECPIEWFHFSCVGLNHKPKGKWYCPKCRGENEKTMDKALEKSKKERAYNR

[17] = biological target: T2, PHF8 PHD finger (aa 37–106) (UniProt Q9UPP1 37-106, uniformly 15N-labelled for NMR); assay: other fluorescence titration
T2 sequence (looked up): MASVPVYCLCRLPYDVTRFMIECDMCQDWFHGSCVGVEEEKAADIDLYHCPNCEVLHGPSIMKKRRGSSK

DIDO PHD finger (aa 260–325), sequence (Q9BTC0 260-325): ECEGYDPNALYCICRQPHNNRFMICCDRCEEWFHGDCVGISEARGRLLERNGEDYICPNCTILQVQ

Molecule: H3K4me3 peptide (aa 1–12 of H3) (from UniProt P68431 2-13)
Kd [1]: 1100 nM

Molecule: CCCNc1ccc2ncc(-c3ccc4[nH]ncc4c3)n2n1 [CHR6494]
DIDO and ING1 attachment to chromatin (RPE-1 cells; 1 μM): only a portion of these proteins remained attached to chromatin | H3T3ph level in prophase (RPE-1 cells; 1 μM): pronounced reduction of H3T3ph in prophase | DIDO and ING1 localization on chromatin (RPE-1 cells; 2 μM): co-localization of DIDO and ING1 on poorly condensed H3K4me-positive chromatin | completion of mitosis (RPE-1 cells; 2 μM): unable to complete mitosis

Molecule: histone H3 1-20 (from UniProt P68431) H3K4me3T6ph peptide
binding against the reference (DIDO PHD finger [2]; sites T6): weaker | binding against the reference (BPTF PHD finger [3]; sites T6): weaker | binding against the reference (Rag2 PHD finger [4]; sites T6): weaker | binding against the reference (Taf3 PHD finger [5]; sites T6): weaker | binding against the reference (PHF8 PHD finger [6]; sites T6): weaker | binding against the reference (ING1 PHD finger [7]; sites T6): weaker | binding against the reference (Rag2 PHD finger [10]; sites T6): weaker

Molecule: H3K4me3T6ph peptide (aa 1–12 of histone H3) (from UniProt P68431 2-13)
Kd [1]: 5500 nM

B1: H3K4me3T6ph peptide (aa 1–12 of histone H3) (peptide, UniProt P68431 2-13, looked up)
peptide: ART[Lys(Me3)]Q[pT]ARKSTG
fold reduction of binding against H3K4me3 [17]: 2 fold

More lines, now with the values ahead:

binding against the reference (DIDO PHD finger [2]; sites T3): weaker | binding against the reference (BPTF PHD finger [3]; sites T3): weaker | binding against the reference (Rag2 PHD finger [4]; sites T3): weaker | binding against the reference (Taf3 PHD finger [5]; sites T3): weaker | binding against the reference (PHF8 PHD finger [6]; sites T3): weaker | binding against the reference (ING1 PHD finger [7]; sites T3): weaker | binding against the reference (DIDO PHD finger [8]): weaker | binding against the reference (BPTF PHD finger [9]): weaker | binding against the reference (Rag2 PHD finger [10]; sites T3): weaker | binding against the reference (Taf3 PHD finger [11]): weaker | binding against the reference [12]: weaker | binding against the reference (PHF8 PHD finger [13]): weaker | binding against the reference (ING1 PHD finger [14]): weaker
Molecule: histone H3 1-20 (from UniProt P68431) H3T3phK4me3 peptide

binding against the reference (ING1 PHD finger [15]): weaker
Molecule: histone H3 (from UniProt P68431) H3T3phK4me3T6ph peptide

CSPs / binding to ING1 PHD finger (ING1 PHD finger [16]): markedly reduced
Molecule: H3T3phK4me3T6ph: triple PTM-containing peptide

Kd [17]: 2500 nM
B2: H3K4me3 peptide (aa 1–12 of H3) (peptide, UniProt P68431 2-13, looked up)
peptide: ART[Lys(Me3)]QTARKSTG
